Measurements published in ChEMBL document CHEMBL1156545, “Unusual C25 steroid isomers with bicyclo[4.4.1]A/B rings from a volcano ash-derived fungus Penicillium citrinum” (J Nat Prod, 2008).
Active and inactive are the calls of the source. The rule behind the calls is not given here.

Legend:
CHO = experiment: Induction of cAMP generation in wild-type CHO cells at 10 uM; assay type: functional, cell-based; conditions: Cricetulus griseus
How it was run: (§1)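 Test compounds at 10 µM applied to CHO cells transfected with GPR12 and, in parallel, to untransfected wild-type CHO cells, which serve as the receptor-free comparison. The read-out is cAMP production in each cell line. The assay follows literature cAMP methods.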

[1] = target: T1, G-protein coupled receptor 12 (Homo sapiens) (UniProt P47775); experiment: Activity at GPR12 expressed in CHO cells assessed as induction of cAMP production at 10 uM; assay type: functional, cell-based; how it was run: as §1
T1 sequence (whole entry): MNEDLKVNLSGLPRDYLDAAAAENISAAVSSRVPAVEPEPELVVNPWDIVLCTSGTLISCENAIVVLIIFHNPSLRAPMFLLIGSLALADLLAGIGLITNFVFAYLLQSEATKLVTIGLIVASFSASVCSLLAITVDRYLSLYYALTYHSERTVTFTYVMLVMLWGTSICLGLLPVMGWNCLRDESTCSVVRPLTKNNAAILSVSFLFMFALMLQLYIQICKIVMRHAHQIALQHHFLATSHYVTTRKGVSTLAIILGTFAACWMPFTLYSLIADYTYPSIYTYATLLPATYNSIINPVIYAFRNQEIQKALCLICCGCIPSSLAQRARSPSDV

| Activity [1] | Structure (SMILES) | Activity (CHO) |
| --- | --- | --- |
| Active | C/C(=C\[C@@H](O)[C@H](C)O)[C@H]1CC[C@H]2C3=CC(=O)[C@H]4CC(=CC[C@H](O)C4)[C@H]3CC[C@]12C | inactive |
| Active | C[C@@H](O)/C=C/[C@](C)(O)[C@H]1CC[C@H]2C3=CC(=O)[C@H]4CC(=CC[C@H](O)C4)[C@H]3CC[C@@]21C | inactive |
| Active | CO[C@H](/C=C(\C)[C@H]1CC[C@H]2C3=CC(=O)[C@H]4CC(=CC[C@H](O)C4)[C@H]3CC[C@]12C)[C@@H](C)O | inactive |
| Active | C/C(=C\[C@H](O)[C@H](C)O)[C@H]1CC[C@H]2C3=CC(=O)[C@H]4CC(=CC[C@H](O)C4)[C@H]3CC[C@]12C | inactive |
| Active | C[C@H](O)/C=C/[C@](C)(O)[C@H]1CC[C@H]2C3=CC(=O)[C@H]4CC(=CC[C@H](O)C4)[C@H]3CC[C@@]21C | inactive |
